From ChEMBL document CHEMBL1143315, “Investigation of ketone warheads as alternatives to the nitrile for preparation of potent and selective cathepsin K inhibitors” (Bioorg Med Chem Lett, 2009) come the findings set out here.

Structures are written as SMILES. Where only a bound is given, the exact number is not on record here.

The species entered for data set [1] is Homo sapiens. The data set can be described thus: Selectivity ratio of IC50 for human cathepsin S to IC50 for humanized rabbit cathepsin K.
In a further data set the target is Cathepsin K (Homo sapiens, UniProt P43235). The data set can be described thus: Inhibition of humanized rabbit cathepsin K.
For data set [2], the species on record is Homo sapiens. Kind of data set: Selectivity ratio of IC50 for human cathepsin L to IC50 for humanized rabbit cathepsin K.
The species entered for data set [3] is Homo sapiens. The data set can be described thus: Selectivity ratio of IC50 for human cathepsin B to IC50 for humanized rabbit cathepsin K.
Data set [4] in a line: Half life in rat at 2 to 5 mg/kg, iv. Format: ADME, organism-based. Details: dose 2-5 mg/kg, route intravenous. The settings on record: in vivo. The method in brief: (§1)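 Rats were given a single IV dose of 2–5 mg/kg in 60% PEG 200. Half-life (t1/2) and clearance (Cl, mL/min/kg) were taken from the plasma profile. Where two distinct phases were seen, separate t1/2a and terminal t1/2b values were calculated.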

Data set [5] is described as follows: Clearance in rat at 2 to 5 mg/kg, iv. The arrangement: dose 2-5 mg/kg, route intravenous. Format: ADME, organism-based. The settings on record: in vivo. The method in brief: as §1
Data set [6] can be described thus: Primary phase half life in rat at 2 to 5 mg/kg, iv. In kind it is ADME, organism-based. The arrangement: dose 2-5 mg/kg, route intravenous. The settings on record: in vivo, read-out: alphat1/2 (converted). The method in brief:
as §1

The species named for a further data set is Rattus norvegicus. The data set can be described thus: Metabolic stability in rat hepatocytes assessed as compound remaining after 2 hrs.
Data set [7] is described as follows: Terminal half life in rat at 2 to 5 mg/kg, iv. In kind it is ADME, organism-based. Details: dose 2-5 mg/kg, route intravenous. The note with it: in vivo, read-out: beta t1/2 (converted). An outline of the steps:
as §1

In the case of `CC(C)(F)C[C@H](N[C@@H](c1ccc(-c2ccc(S(C)(=O)=O)cc2)cc1)C(F)(F)F)C(=O)NC1CN(C(N)=O)CC1=O` (stereo not given in full), the figures for the Ratio IC50 in the data set filed under Homo sapiens [1], in the data set filed under Homo sapiens [2] and in the data set listed under Homo sapiens [3] were 104, 40 and 355, respectively. Besides, the IC50 on Cathepsin K is 7.3 nM.
For the molecule `CC(C)(F)C[C@H](N[C@@H](c1ccc(-c2ccc(S(C)(=O)=O)cc2)cc1)C(F)(F)F)C(=O)NC1CCCN(S(=O)(=O)c2ccccn2)CC1=O` (stereo in doubt; 11) [listing 1 of 2 here], the IC50 against Cathepsin K turned out to be 1.8 nM.
Turning to `CC(C)(F)C[C@H](N[C@@H](c1ccc(-c2ccc(S(C)(=O)=O)cc2)cc1)C(F)(F)F)C(=O)NC1CCCNCC1=O` (stereo not given in full), the Ratio IC50 in the data set listed under Homo sapiens [1] is 179; in the data set filed under Homo sapiens [2], 236; in the data set filed under Homo sapiens [3], 303. Further, the IC50 on Cathepsin K was found to be 33 nM.
Turning to `CC(C)(F)C[C@H](N[C@@H](c1ccc(-c2ccc(S(C)(=O)=O)cc2)cc1)C(F)(F)F)C(=O)NC1CN(C(=O)NCc2ccccc2)CC1=O` (stereo not given in full), the results for the Ratio IC50 in the data set listed under Homo sapiens [1], in the data set listed under Homo sapiens [2] and in the data set listed under Homo sapiens [3] were 36, 667 and 53, respectively. Moreover, the midpoint of inhibition at Cathepsin K, the IC50, lay at 15 nM.
As for `CC(C)(F)C[C@H](N[C@@H](c1ccc(-c2ccc(S(C)(=O)=O)cc2)cc1)C(F)(F)F)C(=O)NC1CN(C(=O)c2ccccc2)CC1=O` (stereo not given in full), the Ratio IC50 worked out at 14 in the data set filed under Homo sapiens [1], 197 in the data set filed under Homo sapiens [2] and 188 in the data set listed under Homo sapiens [3]. This molecule also yielded an IC50 against Cathepsin K of 2.9 nM.
The matching figures for `CC(C)(F)C[C@H](N[C@@H](c1ccc(-c2ccc(S(C)(=O)=O)cc2)cc1)C(F)(F)F)C(=O)NC1CCN(c2ccccc2)CC1=O` (stereo not given in full): 8, 101, 2 and 8.3 nM.
The like results for `CC(C)(F)C[C@H](N[C@@H](c1ccc(-c2ccc(S(C)(=O)=O)cc2)cc1)C(F)(F)F)C(=O)NC1CN(C(=O)NS(=O)(=O)c2ccccc2)CC1=O` (stereo not given in full) were, in that order, > 6, > 147, 9 and 68 nM.
`CC(C)(F)C[C@H](N[C@@H](c1ccc(-c2ccc(S(C)(=O)=O)cc2)cc1)C(F)(F)F)C(=O)NC1CN(S(C)(=O)=O)CC1=O` (stereo not given in full): the Ratio IC50 in the data set filed under Homo sapiens [1] worked out at 313; in the data set filed under Homo sapiens [2] it was 158; in the data set listed under Homo sapiens [3] it was 370. For the same molecule, half-maximal inhibition against Cathepsin K (IC50) was put at 27 nM.
Take `CC(C)(F)C[C@H](N[C@@H](c1ccc(-c2ccc(S(C)(=O)=O)cc2)cc1)C(F)(F)F)C(=O)NC1CCCN(S(=O)(=O)c2ccccn2)CC1=O` (stereo in doubt; 9) [listing 1 of 2 here]: the Ratio IC50 was 45 in the data set filed under Homo sapiens [1], 939 in the data set filed under Homo sapiens [2] and > 1000 in the data set listed under Homo sapiens [3].
Molecule `CC(C)(F)C[C@H](N[C@@H](c1ccc(-c2ccc(S(C)(=O)=O)cc2)cc1)C(F)(F)F)C(=O)NC1CN(S(=O)(=O)c2ccccn2)CC1=O` (stereo not given in full) gave a half-life in data set [4] of 1.3 h. In addition, on Cathepsin K, the IC50 came to 85 nM. Moreover, in data set [5], the clearance was found to be 43 mL/min/kg.
Turning to `CC(C)(F)C[C@H](N[C@@H](c1ccc(-c2ccc(S(C)(=O)=O)cc2)cc1)C(F)(F)F)C(=O)NC1CN(C(=O)OC(C)(C)C)CC1=O` (stereo not given in full), the Ratio IC50 in the data set filed under Homo sapiens [1] is 29; in the data set filed under Homo sapiens [2] it was 403; in the data set filed under Homo sapiens [3] it was 27. The IC50 at Cathepsin K was found to be 3.9 nM.
`CC(C)(F)C[C@H](N[C@@H](c1ccc(-c2ccc(S(C)(=O)=O)cc2)cc1)C(F)(F)F)C(=O)NC1CCCN(S(=O)(=O)c2ccccn2)CC1=O` (stereo in doubt; 10) [listing 1 of 2 here]: the IC50 against Cathepsin K amounted to 10 nM.
As to `CCOC(=O)N1CC(=O)C(NC(=O)[C@H](CC(C)(C)F)N[C@@H](c2ccc(-c3ccc(S(C)(=O)=O)cc3)cc2)C(F)(F)F)C1` (stereo not given in full), the half-life in [4] was 2.1 h. This molecule also came in with an IC50 against Cathepsin K of 1.6 nM. The molecule further yielded a clearance in data set [5] of 53 mL/min/kg.
Regarding `CC(C)(F)C[C@H](N[C@@H](c1ccc(-c2ccc(S(C)(=O)=O)cc2)cc1)C(F)(F)F)C(=O)NC1CCN(S(=O)(=O)c2ccccn2)CC1=O` (stereo not given in full), in [4], the half-life was 0.6 h. Also, the Ratio IC50 in the data set filed under Homo sapiens [1] is 22; in the data set filed under Homo sapiens [2] it was 621; in the data set filed under Homo sapiens [3] it was 232. The molecule also had an IC50 at Cathepsin K of 5.7 nM. In data set [5], this molecule registered a clearance of 24 mL/min/kg.
As to `CCOC(=O)N1CCCC(NC(=O)[C@H](CC(C)(C)F)N[C@@H](c2ccc(-c3ccc(S(C)(=O)=O)cc3)cc2)C(F)(F)F)C(=O)C1` (stereo not given in full), the results for the Ratio IC50 in the data set filed under Homo sapiens [1], in the data set listed under Homo sapiens [2] and in the data set listed under Homo sapiens [3] were 46, > 185 and > 185, respectively. The same molecule came in with an IC50 at Cathepsin K of 54 nM.
In the case of `CC(C)(F)C[C@H](N[C@@H](c1ccc(-c2ccc(S(C)(=O)=O)cc2)cc1)C(F)(F)F)C(=O)NC1CCCN(S(=O)(=O)c2ccccn2)CC1=O` (stereo in doubt; 9) [listing 2 of 2 here], the half-life was 0.6 h in data set [6] and 11 h in data set [7]. The same molecule yielded an IC50 on Cathepsin K of 2 nM. Besides, in the data set filed under Rattus norvegicus, the amount remaining at 2 h came to 56%. Further, the clearance in data set [5] was 46 mL/min/kg.
Regarding `CC(C)(F)C[C@H](N[C@@H](c1ccc(-c2ccc(S(C)(=O)=O)cc2)cc1)C(F)(F)F)C(=O)NC1CCCN(S(=O)(=O)c2ccccn2)CC1=O` (stereo in doubt; 11) [listing 2 of 2 here], the Ratio IC50 in the data set listed under Homo sapiens [1] was 35; in the data set listed under Homo sapiens [2], 681; in the data set listed under Homo sapiens [3], > 1000.
`CC(=O)N1CC(=O)C(NC(=O)[C@H](CC(C)(C)F)N[C@@H](c2ccc(-c3ccc(S(C)(=O)=O)cc3)cc2)C(F)(F)F)C1` (stereo not given in full) had a half-life in [4] of 1.2 h. For the same molecule, the Ratio IC50 in the data set listed under Homo sapiens [1] was 604; in the data set listed under Homo sapiens [2], > 1000; in the data set listed under Homo sapiens [3] it was > 1000. In addition, at Cathepsin K, the IC50 was determined as 4.2 nM. This molecule also came in with a clearance in [5] of 67 mL/min/kg.
Take `COC(=O)NCC(=O)CNC(=O)[C@H](CC(C)(C)F)N[C@@H](c1ccc(-c2ccc(S(C)(=O)=O)cc2)cc1)C(F)(F)F`: in data set [4], the half-life was 1.1 h. Moreover, the figures for the Ratio IC50 in the data set filed under Homo sapiens [1], in the data set listed under Homo sapiens [2] and in the data set filed under Homo sapiens [3] were 38, 152 and 148, respectively. Also, the IC50 on Cathepsin K worked out at 45 nM. This molecule registered a clearance in data set [5] of 17 mL/min/kg.
For `CC(C)(F)C[C@H](N[C@@H](c1ccc(-c2ccc(S(C)(=O)=O)cc2)cc1)C(F)(F)F)C(=O)NC1CCCN(S(=O)(=O)c2cccc[n+]2[O-])CC1=O` (stereo not given in full), the values for the Ratio IC50 in the data set filed under Homo sapiens [1], in the data set listed under Homo sapiens [2] and in the data set listed under Homo sapiens [3] were 33, 984 and > 1000, respectively. Besides, it took 2.6 nM to reach half-maximal inhibition against Cathepsin K (IC50).
In [4], `CC(C)(F)C[C@H](N[C@@H](c1ccc(-c2ccc(S(C)(=O)=O)cc2)cc1)C(F)(F)F)C(=O)NC1(C#N)CC1` [ODANACATIB] had a half-life of 6 h. For the same molecule, half-maximal inhibition on Cathepsin K (IC50) was put at 0.2 nM. Further, the clearance in data set [5] was found to be 2 mL/min/kg.
Consider `CC(C)(F)C[C@H](N[C@@H](c1ccc(-c2ccc(S(C)(=O)=O)cc2)cc1)C(F)(F)F)C(=O)NC1CN(C(=O)Nc2ccccc2)CC1=O` (stereo not given in full), for which the Ratio IC50 in the data set listed under Homo sapiens [1] was determined as 104; in the data set listed under Homo sapiens [2], 40; in the data set listed under Homo sapiens [3] it was 355. In addition, the IC50 on Cathepsin K amounted to 7.3 nM.
As for `COC(=O)N1CC(=O)C(NC(=O)[C@H](CC(C)(C)F)N[C@@H](c2ccc(-c3ccc(S(C)(=O)=O)cc3)cc2)C(F)(F)F)C1` (stereo not given in full), the half-life in [4] is 2.8 h. The IC50 on Cathepsin K was 4.3 nM. This molecule displayed a clearance in [5] of 40 mL/min/kg.
In the case of `CCOC(=O)N1CCC(NC(=O)[C@H](CC(C)(C)F)N[C@@H](c2ccc(-c3ccc(S(C)(=O)=O)cc3)cc2)C(F)(F)F)C(=O)C1` (stereo not given in full), the Ratio IC50 was 10 in the data set filed under Homo sapiens [1], > 1000 in the data set filed under Homo sapiens [2] and 364 in the data set listed under Homo sapiens [3]. Further, the IC50 at Cathepsin K came to 9 nM.
With `CC(C)(F)C[C@H](N[C@@H](c1ccc(-c2ccc(S(C)(=O)=O)cc2)cc1)C(F)(F)F)C(=O)NC1CCCN(S(=O)(=O)c2ccccn2)CC1=O` (stereo in doubt; 10) [listing 2 of 2 here], the Ratio IC50 in the data set filed under Homo sapiens [1] was 54; in the data set listed under Homo sapiens [2] it was > 1000; in the data set filed under Homo sapiens [3], > 1000.
For the molecule `CC(C)(F)C[C@H](N[C@@H](c1ccc(-c2ccc(S(C)(=O)=O)cc2)cc1)C(F)(F)F)C(=O)NC1CCCN(S(=O)(=O)Cc2ccccc2)CC1=O` (stereo not given in full), the values for the Ratio IC50 in the data set filed under Homo sapiens [1], in the data set filed under Homo sapiens [2] and in the data set filed under Homo sapiens [3] were 8, > 63 and 50, respectively. The same molecule gave a half-inhibitory concentration (IC50) on Cathepsin K of 159 nM.
The matching figures for `CC(C)(F)C[C@H](N[C@@H](c1ccc(-c2ccc(S(C)(=O)=O)cc2)cc1)C(F)(F)F)C(=O)NC1CCN(c2ccccc2S(C)(=O)=O)CC1=O` (stereo not given in full): 3.9, 91, 1 and 6.9 nM.
The like results for `CC(C)(F)C[C@H](N[C@@H](c1ccc(-c2ccc(S(C)(=O)=O)cc2)cc1)C(F)(F)F)C(=O)NC1CNCC1=O` (stereo not given in full) were, in that order, 159, 16, 485 and 9.8 nM.
The like results for `CC(C)(F)C[C@H](N[C@@H](c1ccc(-c2ccc(S(C)(=O)=O)cc2)cc1)C(F)(F)F)C(=O)NC1CCCN(S(C)(=O)=O)CC1=O` (stereo not given in full) were, in that order, 114, 617, > 1000 and 16 nM.

Broadly, the IC50 is the point on the concentration scale where inhibition reaches its midpoint. By clearance is commonly meant a measure of how efficiently the substance is removed, as volume per time. High values mean efficient removal, low ones inefficient removal. A word on the share remaining: it is what is left of the initial amount, in per cent.
